# Laboratory results: ChEMBL document CHEMBL3244273, “Analgesic activity of novel spiro heterocycles. 2-Amino-7-oxa-3-thia-1-azaspiro[5,5]undec-1-enes and related compounds” (J Med Chem, 1978)
# The source made the active and inactive calls.
# What was measured:
# Rattus norvegicus [1] = test: Analgesic activity against po dosed yeast-induced inflamed foot Sprague-Dawley rat model assessed as increase in pain threshold in inflamed paw measured after 2 hrs; format: functional
# [2] = Acute toxicity in po dosed CF-1S mouse assessed as mortality measured for 5 days; format: organism-based; settings: in vivo
# How it was run: (§1)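 Male and female CF-1S mice (17-25 g) received the compound suspended in gum acacia solution, orally or intraperitoneally, in groups of six to ten per dose level. Mortality was followed for 24 h after ip dosing and for 5 days after oral dosing. LD50 was calculated by the Miller-Tainter method.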
# Mus musculus [3] = test: Analgesic activity in po dosed CF-1 mouse assessed as reduction in phenylquinone-induced writhing responses administered 15 mins prior to phenylquinone challenge; format: functional
# Rattus norvegicus [4] = test: Analgesic activity in po dosed Sprague-Dawley rat by tail flick assay; format: functional
# [5] = Acute toxicity in ip dosed CF-1S mouse assessed as mortality measured for 24 hrs; format: organism-based; settings: in vivo; how it was run: as §1
# [6] = Retardation factor of the compound using benzene-ethyl acetate at ratio of 1:1 as solvent system by thin layer chromatography; format: physicochemical
# Rattus norvegicus [7] = species: Rattus norvegicus; test: Antiinflammatory activity against mycobacterial adjuvant-induced arthritis in rat; format: functional, organism-based
# Mus musculus [8] = test: Analgesic activity in CF-1 mouse assessed as reduction in phenylquinone-induced writhing responses at 200 mg/kg, po administered 15 mins prior to phenylquinone challenge; format: functional
# How it was run: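 Fifteen min later they received 0.25 mL ip of 0.02% 2-phenyl-1,4-benzoquinone in 19:1 water-ethanol. Writhes were counted for 5 min starting 10 min after the injection, and % protection was calculated versus vehicle controls.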
# [9] = Rattus norvegicus, Sprague-Dawley, po, 2 h, read-out: ED50
# [10] = Mus musculus, CF-1, po, read-out: ED50
Structure (SMILES),ED50 (Rattus norvegicus [1]; [9]) [mg/kg],ED50 (Mus musculus [3]; [10]) [mg/kg],Activity (Rattus norvegicus [7]),other results
O=C(/N=C1\NC2(CCCCO2)CCS1)c1ccc(F)cc1 (stereo in doubt; 33) [listing 1 of 2 here],,,,ED50 (Rattus norvegicus [1]): 2 mg/kg; LD50 at 120 h [2]: 630 mg/kg; ED50 (Mus musculus [3]): 49 mg/kg; ED50 (Rattus norvegicus [4]): 22.3 mg/kg; LD50 at 24 h [5]: 1370 mg/kg
c1ccc(/N=C2\NC3(CCCCO3)CCS2)cc1 (racemic),> 100,> 200,,Rf [6]: 0.45
O=C(/N=C1\NC2(CCCCO2)CCS1)c1cccc(C(F)(F)F)c1 (centres undefined),11,> 200,inactive,
"O=C(/N=C1\NC2(CCCCO2)CCS1)c1ccc(F)cc1 (single isomer, unassigned; (+)) [listing 1 of 2 here]",,,inactive,
Cl.O=C(/N=C1\NC2(CCCO2)CCS1)c1ccc(F)cc1 (centres undefined),2,14.8,inactive,
O=C(/N=C1\NC2(CCCCO2)CCS1)c1ccc(Br)cc1 (centres undefined),3.2,> 200,inactive,
N#Cc1ccc(C(=O)/N=C2\NC3(CCCCO3)CCS2)cc1 (centres undefined),1,60,inactive,
CNC1=NC2(CCCCO2)CCS1 (racemic),21,52,inactive,
O=C(/N=C1\NC2(CCCCO2)CCS1)Nc1ccccc1 (racemic),> 200,> 200,,
O=C1c2ccccc2C(=O)N1C1=NC2(CCCCO2)CCS1 (racemic),7,14.8,inactive,
O=C(/N=C1\NC2(CCCCO2)CCS1)c1cccs1 (centres undefined),3.8,48,inactive,
O=C(/N=C1\NC2(CCCCC2)CCS1)c1ccc(F)cc1,> 100,> 200,inactive,
O=C(/N=C1\NC2(CCCCO2)CCS1)c1ccccc1O (centres undefined),> 200,> 200,inactive,
O=C(/N=C1\NC2(CCCCO2)CCS1)c1cccc(F)c1 (centres undefined),1.3,9.2,inactive,
O=C(/N=C1\NC2(CCCCO2)CCS1)c1ccccc1 (centres undefined),2.6,5,inactive,
NC1=NC2(CCCCC2)CCS1.O=C(O)/C=C\C(=O)O,19,6.6,inactive,ED50 (Rattus norvegicus [4]): > 50 mg/kg
S=C(/N=C1\NC2(CCCCO2)CCS1)Nc1ccccc1 (racemic),> 200,200,inactive,inhibition in vivo at 200 mg/kg (Mus musculus [8]): -48%
Cc1cc(C)c(C(=O)/N=C2\NC3(CCCCO3)CCS2)c(C)c1 (centres undefined),> 200,> 200,inactive,
"O=C(/N=C1\NC2(CCCCO2)CCS1)c1ccc(F)cc1 (single isomer, unassigned; (-))",1.8,,,ED50 (Mus musculus [3]): 28 mg/kg
CC1(C(=O)/N=C2\NC3(CCCCO3)CCS2)CCCCC1 (centres undefined),16,> 200,inactive,
NC1=NC2(CCCCO2)CCS1.O=C(O)/C=C\C(=O)O (racemic),0.6,3.6,inactive,LD50 at 120 h [2]: 120 mg/kg; ED50 (Rattus norvegicus [4]): 12 mg/kg; LD50 at 24 h [5]: 33 mg/kg
O=C(/N=C1\NC2(CCCCO2)CCS1)c1cccc2ccccc12 (centres undefined),28,> 200,,
CC(=O)/N=C1\NC2(CCCCO2)CCS1 (centres undefined),1.9,3.1,inactive,
O=C(/N=C1\NC2(CCCCO2)CCS1)c1ccc(F)cc1 (stereo in doubt; 33) [listing 2 of 2 here],,,inactive,
CN1CC[C@]23c4c5ccc(O)c4O[C@H]2[C@@H](O)C=C[C@H]3[C@H]1C5.CN1CC[C@]23c4c5ccc(O)c4O[C@H]2[C@@H](O)C=C[C@H]3[C@H]1C5.O=S(=O)(O)O,25,4.8,,ED50 (Rattus norvegicus [4]): 29.3 mg/kg
Cl.O=C(/C=C/c1ccccc1)/N=C1\NC2(CCCCO2)CCS1 (centres undefined),2.5,17,inactive,

Structure (SMILES),ED50 (Rattus norvegicus [1]; [9]) [mg/kg],ED50 (Mus musculus [3]; [10]) [mg/kg],Activity (Rattus norvegicus [7]),other results
CC(=O)Oc1ccccc1C(=O)O [ASPIRIN],50,82,,
COc1ccc2c3c1O[C@H]1[C@@H](O)C=C[C@H]4[C@@H](C2)N(C)CC[C@@]341.COc1ccc2c3c1O[C@H]1[C@@H](O)C=C[C@H]4[C@@H](C2)N(C)CC[C@@]341.O.O=P(O)(O)O.O=P(O)(O)O [CODEINE PHOSPHATE],40,18,,
NC1=NC2(CCCC(c3ccccc3)O2)CCS1.O=C(O)/C=C\C(=O)O (centres undefined),> 200,64,,
"O=C(/N=C1\NC2(CCCCO2)CCS1)c1ccc(F)cc1 (single isomer, unassigned; (+)) [listing 2 of 2 here]",,,,ED50 (Mus musculus [3]): 8.8 mg/kg
CCC(=O)O[C@](Cc1ccccc1)(c1ccccc1)[C@H](C)CN(C)C [PROPOXYPHENE],60,48,,
COc1ccc(C(=O)/N=C2\NC3(CCCCO3)CCS2)cc1 (centres undefined),6,62,inactive,
COc1ccc(C(=O)/N=C2\NC3(CCCCO3)CCS2)cc1OC (centres undefined),4.5,200,inactive,inhibition in vivo at 200 mg/kg (Mus musculus [8]): -75%
CC(=O)N(Cc1ccccc1)C1=NC2(CCCCO2)CCS1 (centres undefined),,,,Rf [6]: 0.37
Cl.c1ccc(C2=NC3(CCCCO3)CCS2)cc1 (racemic),> 200,> 200,,
O=C(/N=C1\NCCCS1)c1ccc(F)cc1,> 200,> 100,inactive,Rf [6]: 0.36
CC1CCCC2(CCSC(N)=N2)O1.O=C(O)/C=C\C(=O)O (centres undefined),3.2,25,,
CCCCC1C(=O)N(c2ccccc2)N(c2ccccc2)C1=O [PHENYLBUTAZONE],25,45,,
COc1ccc2c(c1)c(CC(=O)O)c(C)n2C(=O)c1ccc(Cl)cc1 [INDOMETHACIN],1.2,8.8,,
O=C(/N=C1\NC2(CCCCO2)CCS1)C12CC3CC(CC(C3)C1)C2 (centres undefined),14,> 200,inactive,
O=C(/N=C1\NC2(CCCCO2)CCS1)c1cccc([N+](=O)[O-])c1 (centres undefined),8.2,> 200,inactive,
O=C(/N=C1\SCCCN1C(=O)c1ccc(F)cc1)c1ccc(F)cc1,,,,Rf [6]: 0.5
O=C(/N=C1\NC2(CCCCO2)CCS1)c1ccc([N+](=O)[O-])cc1 (centres undefined),0.9,28,inactive,
COc1cc(C(=O)/N=C2\NC3(CCCCO3)CCS2)cc(OC)c1OC (centres undefined),> 200,> 200,inactive,
O=C(/N=C1\NC2(CCCCO2)CCS1)c1ccco1 (centres undefined),,42,inactive,
NC1=NC2(CCCO2)CCS1.O=C(O)/C=C\C(=O)O (racemic),4,15,inactive,
O=C(/N=C1\NC2(CCCCO2)CCS1)c1ccccc1Cl (centres undefined),,> 200,inactive,
CC(C)(C)C(=O)/N=C1\NC2(CCCCO2)CCS1 (centres undefined),29,200,inactive,inhibition in vivo at 200 mg/kg (Mus musculus [8]): -53%
COc1cccc(OC)c1C(=O)/N=C1\NC2(CCCCO2)CCS1 (centres undefined),> 200,> 200,inactive,
NC1=NC2(CCCCO2)CCC1.O=C(O)/C=C\C(=O)O (racemic),> 50,> 200,,
O=C(/N=C1\NC2(CCCCO2)CCS1)c1ccc(Cl)cc1 (centres undefined),2.4,1.1,inactive,
